Results as given in ChEMBL document CHEMBL2040780, “Antiarrhythmic properties of phenylpiperazine derivatives of phenytoin with α₁-adrenoceptor affinities” (Bioorg Med Chem, 2012).

How the values were obtained:
[1] = test system: Rattus norvegicus; test: Antiarrhythmic activity in Wistar rat assessed as effect on heart beat at 5 mg/kg, iv after 1 min; assay type: functional
In short: (§1)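 Male Wistar rats (180–250 g), anaesthetised with thiopental 60 mg/kg ip. Compound given iv in water at 10 mg/kg, or at a lower starting dose of 5 or 2.5 mg/kg. Standard lead II ECG recorded at 50 mm/s just before dosing and at 1, 5 and 15 min after. Heart rate and P–Q, Q–T and QRS intervals were read. n=6 per group, mean ± SEM, one-way ANOVA.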

[2] = test system: Rattus norvegicus; test: Antiarrhythmic activity in Wistar rat assessed as effect on heart beat at 5 mg/kg, iv after 5 mins; assay type: functional; in short: as §1
[3] = test system: Rattus norvegicus; test: Antiarrhythmic activity in Wistar rat assessed as effect on heart beat at 5 mg/kg, iv after 15 mins; assay type: functional; in short: as §1
[4] = test system: Rattus norvegicus; test: Cardiotoxicity in Wistar rat assessed as effect on P-Q interval at 5 mg/kg, iv after 1 min; assay type: toxicity, organism-based; design: dose 5 mg/kg, route intravenous; conditions: in vivo; in short: as §1
[5] = test system: Rattus norvegicus; test: Cardiotoxicity in Wistar rat assessed as effect on P-Q interval at 5 mg/kg, iv after 5 mins; assay type: toxicity, organism-based; design: dose 5 mg/kg, route intravenous; conditions: in vivo; in short: as §1
[6] = test system: Rattus norvegicus; test: Cardiotoxicity in Wistar rat assessed as effect on P-Q interval at 5 mg/kg, iv after 15 mins; assay type: toxicity, organism-based; design: dose 5 mg/kg, route intravenous; conditions: in vivo, 0.25 h; in short: as §1
[7] = test system: Rattus norvegicus; test: Cardiotoxicity in Wistar rat assessed as effect on Q-T interval at 5 mg/kg, iv after 1 min; assay type: toxicity, organism-based; design: dose 5 mg/kg, route intravenous; conditions: in vivo; in short: as §1
[8] = test system: Rattus norvegicus; test: Cardiotoxicity in Wistar rat assessed as effect on Q-T interval at 5 mg/kg, iv after 5 mins; assay type: toxicity, organism-based; design: dose 5 mg/kg, route intravenous; conditions: in vivo; in short: as §1
[9] = test system: Rattus norvegicus; test: Cardiotoxicity in Wistar rat assessed as effect on Q-T interval at 5 mg/kg, iv after 15 mins; assay type: toxicity, organism-based; design: dose 5 mg/kg, route intravenous; conditions: in vivo, 0.25 h; in short: as §1
[10] = test system: Rattus norvegicus; test: Cardiotoxicity in Wistar rat assessed as effect on QRS interval at 5 mg/kg, iv after 1 min; assay type: toxicity, organism-based; design: dose 5 mg/kg, route intravenous; conditions: in vivo; in short: as §1
[11] = test system: Rattus norvegicus; test: Cardiotoxicity in Wistar rat assessed as effect on QRS interval at 5 mg/kg, iv after 5 mins; assay type: toxicity, organism-based; design: dose 5 mg/kg, route intravenous; conditions: in vivo; in short: as §1
[12] = test system: Rattus norvegicus; test: Cardiotoxicity in Wistar rat assessed as effect on QRS interval at 5 mg/kg, iv after 15 mins; assay type: toxicity, organism-based; design: dose 5 mg/kg, route intravenous; conditions: in vivo, 0.25 h; in short: as §1
[13] = test system: Rattus norvegicus; test: Hypotensive activity in normotensive Wistar rat assessed as decrease in systolic blood pressure at 2.5 to 10 mg/kg, iv at 1 min; assay type: organism-based, Artery; design: dose 2.5-10 mg/kg, route intravenous; conditions: in vivo
In short: (§2)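 Right carotid artery cannulated with heparin-saline-filled tubing for blood pressure recording. After 5 min stabilisation, compound injected iv into the caudal vein (2.5–10 mg/kg, 1 ml/kg). Systolic and diastolic pressure followed for 60 min. n=6 per group, mean ± SEM, one-way ANOVA.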

[14] = test system: Rattus norvegicus; test: Hypotensive activity in normotensive Wistar rat assessed as decrease in diastolic blood pressure at 2.5 to 10 mg/kg, iv at 1 min; assay type: organism-based, Artery; design: dose 2.5-10 mg/kg, route intravenous; conditions: in vivo; in short: as §2
[15] = test system: Rattus norvegicus; test: Hypotensive activity in normotensive Wistar rat assessed as decrease in systolic blood pressure at 2.5 to 10 mg/kg, iv after 1 min measured up to 60 mins; assay type: organism-based, Artery; design: dose 2.5-10 mg/kg, route intravenous; conditions: in vivo; in short: as §2
[16] = test system: Rattus norvegicus; test: Hypotensive activity in normotensive Wistar rat assessed as decrease in diastolic blood pressure at 2.5 to 10 mg/kg, iv after 1 min measured up to 60 mins; assay type: organism-based, Artery; design: dose 2.5-10 mg/kg, route intravenous; conditions: in vivo; in short: as §2
[17] = molecular target: T1, Adrenergic receptor alpha-1 (Rattus norvegicus, UniProt P15823+P23944+P43140); test: Displacement of [3H]prazosin from alpha1 adrenoceptor in rat cerebral cortex after 30 mins by microbeta scintillation counting; assay type: tissue-based
T1 sequence (P15823 whole entry): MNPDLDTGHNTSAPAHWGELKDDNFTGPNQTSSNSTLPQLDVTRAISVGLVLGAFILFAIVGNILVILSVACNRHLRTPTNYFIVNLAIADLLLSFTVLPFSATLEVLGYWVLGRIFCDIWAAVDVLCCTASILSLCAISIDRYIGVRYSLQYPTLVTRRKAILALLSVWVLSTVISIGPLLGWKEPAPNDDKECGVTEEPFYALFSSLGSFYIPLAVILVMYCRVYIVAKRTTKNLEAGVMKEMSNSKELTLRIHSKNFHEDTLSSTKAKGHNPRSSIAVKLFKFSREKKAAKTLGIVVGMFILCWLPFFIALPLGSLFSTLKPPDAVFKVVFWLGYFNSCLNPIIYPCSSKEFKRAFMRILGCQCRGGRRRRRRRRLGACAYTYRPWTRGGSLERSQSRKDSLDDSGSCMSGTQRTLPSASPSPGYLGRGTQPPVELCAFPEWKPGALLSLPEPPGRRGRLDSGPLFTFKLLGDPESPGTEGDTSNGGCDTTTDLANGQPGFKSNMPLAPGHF
T1 sequence (P23944 whole entry): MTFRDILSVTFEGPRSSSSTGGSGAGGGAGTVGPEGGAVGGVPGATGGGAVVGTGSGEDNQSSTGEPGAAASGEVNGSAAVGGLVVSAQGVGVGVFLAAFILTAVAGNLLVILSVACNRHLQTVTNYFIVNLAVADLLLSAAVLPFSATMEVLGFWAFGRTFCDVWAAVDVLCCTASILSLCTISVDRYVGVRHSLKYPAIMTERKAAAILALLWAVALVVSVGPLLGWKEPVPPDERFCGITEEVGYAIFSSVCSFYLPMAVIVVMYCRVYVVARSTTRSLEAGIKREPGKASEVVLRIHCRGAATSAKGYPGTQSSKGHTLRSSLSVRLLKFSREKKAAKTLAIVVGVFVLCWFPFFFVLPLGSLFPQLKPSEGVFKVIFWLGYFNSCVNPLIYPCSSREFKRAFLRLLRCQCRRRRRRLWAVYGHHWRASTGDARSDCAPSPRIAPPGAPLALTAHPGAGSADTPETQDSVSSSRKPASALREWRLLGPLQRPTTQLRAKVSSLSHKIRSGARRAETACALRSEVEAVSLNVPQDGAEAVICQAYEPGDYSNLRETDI
T1 sequence (P43140 whole entry): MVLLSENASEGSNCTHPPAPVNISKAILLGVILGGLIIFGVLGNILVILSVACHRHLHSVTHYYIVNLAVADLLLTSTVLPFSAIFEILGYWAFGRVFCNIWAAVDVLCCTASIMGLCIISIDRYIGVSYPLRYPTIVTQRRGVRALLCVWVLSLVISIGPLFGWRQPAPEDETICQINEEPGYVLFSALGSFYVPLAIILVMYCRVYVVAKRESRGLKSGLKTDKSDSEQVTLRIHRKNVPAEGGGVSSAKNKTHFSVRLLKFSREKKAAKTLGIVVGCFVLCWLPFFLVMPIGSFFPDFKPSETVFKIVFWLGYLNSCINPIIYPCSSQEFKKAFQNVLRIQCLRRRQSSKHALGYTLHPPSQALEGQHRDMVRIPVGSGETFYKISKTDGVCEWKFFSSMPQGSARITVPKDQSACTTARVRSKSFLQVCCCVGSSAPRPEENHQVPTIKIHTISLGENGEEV
In short: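 Rat cerebral cortex homogenised in ice-cold 50 mM Tris-HCl (pH 7.6 at 25 °C), washed twice at 20000×g and resuspended at 10 mg wet weight/ml. Incubated with [3H]prazosin (19.5 Ci/mmol) and test compound for 30 min at 25 °C. Nonspecific binding defined with 10 µM phentolamine. GF/B filtration, scintillation counting, three-parameter logistic competition fit.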

| Compound | Activity [1] [min⁻¹] | Activity [2] [min⁻¹] | Activity [3] [min⁻¹] | Activity [4] [ms] | Activity [5] [ms] | Activity [6] [ms] | Activity [7] [ms] | Activity [8] [ms] | Activity [9] [ms] | Activity [10] [ms] | Activity [11] [ms] | Activity [12] [ms] | Activity [13] | Activity [14] | Activity [15] | Activity [16] | Ki [17] [nM] | pKi [17] |
| --- | --- | --- | --- | --- | --- | --- | --- | --- | --- | --- | --- | --- | --- | --- | --- | --- | --- | --- |
| COC(=O)CN1C(=O)N(CC(O)CN2CCN(c3ccccc3)CC2)C(c2ccccc2)(c2ccccc2)C1=O.Cl (racemic) | 246 | 261 | 272 | 72 | 65.2 | 64 | 97 | 81 | 74 | 33 | 26 | 22 | Toxic | Toxic | Non-toxic | Non-toxic | – | – |
| COC(=O)CN1C(=O)N(CC(O)CN2CCN(c3ccccc3Cl)CC2)C(c2ccccc2)(c2ccccc2)C1=O.Cl (racemic) | 290 | 256 | 268 | 62 | 63 | 59 | 76 | 76 | 69 | 16 | 15 | 17 | Toxic | Toxic | Non-toxic | Non-toxic | 354.7 | 6.45 |
